Reference: ChEMBL document CHEMBL4339197, “Discovery of Imidazo[1,2-a]pyrazines and Pyrazolo[1,5-c]pyrimidines as TARP γ-8 Selective AMPAR Negative Modulators” (ACS Med Chem Lett, 2019)
Converted amounts (≈) assume the structure as drawn. The source made the active and inactive calls. The rule behind the calls is not given here.

How the values were obtained:
[1] = target: GRIA1/CACNG8 (Homo sapiens); experiment: Negative allosteric modulation of recombinant human GluA1 flop isoform/TARPgamma8 expressed in HEK293 cells assessed as inhibition of glutamate-induced calcium flux at 100 uM by calcium 5/6 dye based FLIPR assay
GRIA1/CACNG2 [2] = target: T1, GRIA1/CACNG2 (Homo sapiens, UniProt P42261+Q9Y698); experiment: Negative allosteric modulation of recombinant human GluA1 flop isoform/TARPgamma2 expressed in HEK293 cells assessed as inhibition of glutamate-induced calcium flux by calcium 5/6 dye based FLIPR assay; assay type: cell-based
Method in brief: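 FLIPR Ca2+ flux assay in HEK-293 cells transiently expressing human GluA1o co-transfected with γ-2; glutamate-induced response; reported as pIC50.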

GRIA1/CACNG8 = GRIA1/CACNG8 (Homo sapiens, UniProt P42261+Q8WXS5); experiment: Negative allosteric modulation of recombinant human GluA1 flop isoform/TARPgamma8 expressed in HEK293 cells assessed as inhibition of glutamate-induced calcium flux by calcium 5/6 dye based FLIPR assay; assay type: cell-based
Method in brief: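 FLIPR assay of glutamate-induced Ca2+ flux in HEK-293 cells expressing a human GluA1o-γ-8 fusion construct. At least three assays each run in triplicate; mean pIC50 with standard deviation.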

[3] = target: T2, Voltage-dependent calcium channel gamma-2 subunit (Rattus norvegicus, UniProt Q71RJ2); experiment: Negative allosteric modulation of TARPgamma2 in rat cerebellar purkinje neurons assessed as inhibition of glutamate-induced current at 10 uM at -60 mV holding potential measured at 5 secs interval for 50 to 60 secs by patch-clamp electrophysiology method
T2 sequence (Q71RJ2 whole entry): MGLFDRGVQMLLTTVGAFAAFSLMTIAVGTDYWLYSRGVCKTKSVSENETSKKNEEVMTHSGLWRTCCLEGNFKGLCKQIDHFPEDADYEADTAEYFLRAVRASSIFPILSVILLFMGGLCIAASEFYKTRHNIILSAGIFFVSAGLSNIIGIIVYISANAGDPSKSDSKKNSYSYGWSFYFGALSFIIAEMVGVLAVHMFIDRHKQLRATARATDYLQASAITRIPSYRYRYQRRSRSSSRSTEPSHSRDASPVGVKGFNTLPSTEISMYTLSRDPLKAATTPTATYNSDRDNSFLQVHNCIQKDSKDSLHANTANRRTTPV

GRIA1/CACNG2 [4] = target: T1, GRIA1/CACNG2; experiment: Negative allosteric modulation of recombinant human GluA1 flop isoform/TARPgamma2 expressed in HEK293 cells assessed as inhibition of glutamate-induced calcium flux at 100 uM by calcium 5/6 dye based FLIPR assay; assay type: cell-based; conditions: hek293, 100 µM
Method in brief: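 Counterscreen of FLIPR Ca2+ flux in HEK-293 cells co-transfected with human GluA1o and γ-2, tested up to 100 µM.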

[5] = target: T3, Voltage-dependent calcium channel gamma-8 subunit (Rattus norvegicus) (UniProt Q8VHW5); experiment: Negative allosteric modulation of TARPgamma8 in rat hippocampal neurons assessed as inhibition of glutamate-induced current at 10 uM at -60 mV holding potential by patch-clamp electrophysiology method
T3 sequence (whole entry): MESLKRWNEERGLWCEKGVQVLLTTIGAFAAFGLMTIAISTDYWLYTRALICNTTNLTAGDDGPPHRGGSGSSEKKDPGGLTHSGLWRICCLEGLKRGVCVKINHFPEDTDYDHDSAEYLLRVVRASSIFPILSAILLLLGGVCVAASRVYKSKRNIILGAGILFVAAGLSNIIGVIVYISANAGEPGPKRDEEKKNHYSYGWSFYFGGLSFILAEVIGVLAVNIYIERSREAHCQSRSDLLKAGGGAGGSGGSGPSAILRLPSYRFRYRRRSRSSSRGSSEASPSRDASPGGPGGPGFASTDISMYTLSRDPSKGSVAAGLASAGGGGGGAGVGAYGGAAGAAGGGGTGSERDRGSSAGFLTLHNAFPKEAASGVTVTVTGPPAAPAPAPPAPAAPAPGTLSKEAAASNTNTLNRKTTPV

[6] = target: T3, Voltage-dependent calcium channel gamma-8 subunit (Rattus norvegicus); experiment: Negative allosteric modulation of TARPgamma8 in rat hippocampal neurons assessed as inhibition of glutamate-induced current at 10 uM at -60 mV holding potential measured at 5 secs interval for 50 to 60 secs by patch-clamp electrophysiology method relative to control
Mus musculus [7] = experiment: Ex vivo receptor occupancy at TARPgamma8 in po dosed mouse assessed as plasma concentration causing 50% reduction in [3H]JNJ-56022486 receptor labeling by autoradiography; assay type: functional, organism-based
Method in brief: (§1)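 Occupancy measured by ex vivo autoradiography with [3H]JNJ-56022486. ED50 from a Hill fit of occupancy versus dose. Brain and plasma EC50 from fitting occupancy against exposure.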

Mus musculus [8] = experiment: Ex vivo receptor occupancy at TARPgamma8 in mouse assessed as reduction in [3H]JNJ-56022486 receptor labeling at 10 mg/kg, po measured after 1 hr by autoradiography; assay type: functional
Method in brief: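 Mice given a single 10 mg/kg p.o. dose and sampled over time (n = 3 per time point, ±SEM). GluA/γ-8 receptor occupancy in hippocampus measured by ex vivo autoradiography with [3H]JNJ-56022486 radiotracer. Plasma and brain exposures also measured.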

Mus musculus [9] = experiment: Ex vivo receptor occupancy at TARPgamma8 in po dosed mouse assessed as reduction in [3H]JNJ-56022486 receptor labeling by autoradiography; assay type: functional
Method in brief: as §1

Mus musculus [10] = experiment: Anticonvulsant activity in albino CF1 mouse model of 60-Hz corneal stimulation induced kindling model assessed as decrease in seizure score at 5 mg/kg/day measured 1 hr post last dose; assay type: functional, organism-based
Method in brief: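 Mouse corneal kindling model; once-daily oral dosing at 5 mg/kg/day for 5 days, seizure challenge 1 h after dosing. Rotarod test given immediately before challenge. Read-out is the fraction of animals protected (Racine score 3 or lower). N = 12-14 animals per cohort.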

Mus musculus [11] = experiment: Anticonvulsant activity in po dosed albino CF1 mouse model of 60-Hz corneal stimulation induced kindling model assessed as decrease of seizure score treated for 1 hr prior to 60-Hz corneal stimulation and measured after 1 hr
[12] = Extraction ratio in rat liver microsomes at 1 uM measured after 60 mins by LC-MS/MS analysis; assay type: ADME, Microsome; conditions: read-out: ERH
Method in brief: (§2)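 Metabolic stability in human and rat liver microsomes at 1 µM compound; reported as extraction ratio.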

[13] = Apparent permeability across apical to basolateral side in MDCK-MDR1 cells at 5 uM measured after 60 mins by LC-MS/MS analysis; assay type: ADME, cell-based, Canis lupus familiaris; conditions: dog
[14] = Extraction ratio in human liver microsomes at 1 uM measured after 60 mins by LC-MS/MS analysis; assay type: ADME, Microsome; conditions: read-out: ERH
Method in brief: as §2

[15] = Efflux ratio of apparent permeability across basolateral to apical side over apical to basolateral side in MDCK-MDR1 cells at 5 uM measured after 60 mins by LC-MS/MS analysis; assay type: ADME, cell-based, Canis lupus familiaris; conditions: dog
Method in brief: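 Bidirectional permeability; efflux reported as the ratio of B-to-A over A-to-B apparent permeability.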

Cytochrome P450 2C9 = Cytochrome P450 2C9 (Homo sapiens, UniProt P11712); experiment: Inhibition of CYP2C9 in human liver microsomes using diclofenac as substrate measured after 15 mins in presence of NADPH by LC-MS/MS analysis; assay type: ADME
Sequence of Cytochrome P450 2C9 (P11712 whole entry): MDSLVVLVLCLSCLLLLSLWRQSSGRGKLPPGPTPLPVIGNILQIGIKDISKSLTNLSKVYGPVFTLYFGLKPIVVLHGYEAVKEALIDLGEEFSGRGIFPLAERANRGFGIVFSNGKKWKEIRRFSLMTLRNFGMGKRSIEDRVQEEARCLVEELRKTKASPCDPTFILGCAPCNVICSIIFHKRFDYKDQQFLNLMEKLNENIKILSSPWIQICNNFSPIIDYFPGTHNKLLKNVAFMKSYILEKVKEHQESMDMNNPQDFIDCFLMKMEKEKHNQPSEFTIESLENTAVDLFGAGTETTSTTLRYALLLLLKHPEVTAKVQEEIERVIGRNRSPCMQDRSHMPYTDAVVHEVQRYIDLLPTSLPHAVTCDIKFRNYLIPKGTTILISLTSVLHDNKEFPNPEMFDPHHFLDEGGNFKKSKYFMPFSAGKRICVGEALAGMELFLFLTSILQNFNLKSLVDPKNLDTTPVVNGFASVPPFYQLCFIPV

T1 sequence (P42261 whole entry, canonical isoform): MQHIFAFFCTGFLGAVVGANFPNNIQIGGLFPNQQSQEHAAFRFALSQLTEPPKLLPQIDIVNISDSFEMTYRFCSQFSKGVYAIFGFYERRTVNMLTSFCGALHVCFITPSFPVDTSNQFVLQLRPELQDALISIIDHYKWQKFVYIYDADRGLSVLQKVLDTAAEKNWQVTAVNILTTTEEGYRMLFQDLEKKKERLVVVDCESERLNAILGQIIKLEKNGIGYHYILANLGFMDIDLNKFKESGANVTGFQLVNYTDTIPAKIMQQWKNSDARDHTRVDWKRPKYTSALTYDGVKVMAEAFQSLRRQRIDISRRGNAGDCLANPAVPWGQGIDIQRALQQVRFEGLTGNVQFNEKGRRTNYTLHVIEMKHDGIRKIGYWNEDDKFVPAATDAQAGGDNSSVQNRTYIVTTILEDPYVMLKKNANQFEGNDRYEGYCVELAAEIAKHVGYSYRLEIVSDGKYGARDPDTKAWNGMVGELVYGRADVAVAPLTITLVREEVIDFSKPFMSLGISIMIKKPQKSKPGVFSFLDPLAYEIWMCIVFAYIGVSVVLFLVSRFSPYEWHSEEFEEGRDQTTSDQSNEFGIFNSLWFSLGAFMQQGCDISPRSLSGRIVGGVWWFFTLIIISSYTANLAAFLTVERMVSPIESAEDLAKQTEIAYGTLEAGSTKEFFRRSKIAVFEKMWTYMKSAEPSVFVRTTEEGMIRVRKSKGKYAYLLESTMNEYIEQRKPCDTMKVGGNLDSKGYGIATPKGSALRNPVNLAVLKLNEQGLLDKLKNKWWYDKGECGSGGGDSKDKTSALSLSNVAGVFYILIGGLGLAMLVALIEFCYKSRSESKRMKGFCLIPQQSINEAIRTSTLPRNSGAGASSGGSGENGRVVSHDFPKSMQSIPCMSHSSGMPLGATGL
T1 sequence (Q9Y698 whole entry, canonical isoform): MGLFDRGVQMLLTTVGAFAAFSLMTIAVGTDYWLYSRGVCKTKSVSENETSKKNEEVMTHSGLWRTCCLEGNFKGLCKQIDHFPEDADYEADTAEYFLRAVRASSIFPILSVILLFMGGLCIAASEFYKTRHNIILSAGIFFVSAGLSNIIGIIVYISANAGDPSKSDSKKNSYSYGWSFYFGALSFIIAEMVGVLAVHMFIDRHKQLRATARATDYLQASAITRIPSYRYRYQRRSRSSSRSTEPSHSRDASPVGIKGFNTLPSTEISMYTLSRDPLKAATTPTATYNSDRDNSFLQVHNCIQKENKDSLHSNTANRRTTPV
Sequence of GRIA1/CACNG8 (P42261 whole entry, the tested form may be a part, canonical isoform): as the sequence (P42261 whole entry, canonical isoform) above
Sequence of GRIA1/CACNG8 (Q8WXS5 whole entry, the tested form may be a part, canonical isoform): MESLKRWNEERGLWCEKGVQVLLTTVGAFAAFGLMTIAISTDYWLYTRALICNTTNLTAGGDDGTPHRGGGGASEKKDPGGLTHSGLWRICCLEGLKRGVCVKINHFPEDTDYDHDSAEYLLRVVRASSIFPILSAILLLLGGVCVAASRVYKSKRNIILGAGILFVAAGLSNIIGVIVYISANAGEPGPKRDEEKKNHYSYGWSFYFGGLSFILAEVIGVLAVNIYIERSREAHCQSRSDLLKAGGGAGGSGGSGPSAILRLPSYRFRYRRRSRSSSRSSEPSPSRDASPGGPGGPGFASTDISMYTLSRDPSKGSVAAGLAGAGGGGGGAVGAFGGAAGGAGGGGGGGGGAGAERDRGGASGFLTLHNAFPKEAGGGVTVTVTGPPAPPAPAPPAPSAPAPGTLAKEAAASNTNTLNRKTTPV

Work on `Oc1ccc(-c2c(-c3ccc(F)cc3)nc3c(N4CCOCC4)nccn23)cc1` yielded an IC50 ([1]; read-out: pIC50 (converted)) of 12.6 nM.

`O=C1CN(c2nccn3c(-c4ccc5c(c4)CC(=O)N5)c(-c4ccc(F)cc4)nc23)CCN1` gave an IC50 ([1]; read-out: pIC50 (converted)) of 0.501 nM.

Molecule `CC(=O)Nc1ccc(-c2c(-c3ccc(F)cc3)nc3c(N4CCOCC4)nccn23)cc1` has an IC50 ([1]; read-out: pIC50 (converted)) greater than 10000 nM.

`O=C1Cc2cc(-c3c(-c4ccc(F)cc4)nc4c(N5CCC(F)CC5)nccn34)ccc2N1` gave an IC50 ([1]; read-out: IC50) of 0.1 nM.

With `COCCn1cc(-c2c(-c3ccc(Cl)cc3)nc3c(N4CCOCC4)nccn23)cn1` the IC50 (GRIA1/CACNG2 [2]) was greater than 10000 nM, the IC50 (GRIA1/CACNG8) was 126 nM and the “inhibition (INH)” value [3] was “Not Active”. For the same molecule, the “inhibition (INH)” value (GRIA1/CACNG2 [4]) was “Not Active”, the inhibition [5] was “Dose-dependent effect” and the inhibition [6] was 50%.

Work on `O=C1Cc2cc(-c3c(-c4ccc(F)cc4)nn4c(N5CCOCC5)nccc34)ccc2N1` yielded an IC50 ([1]; read-out: pIC50 (converted)) of 0.501 nM.

In the case of `O=C1Cc2cc(-c3c(-c4ccc(F)cc4)nn4c(N5CCC(O)CC5)nccc34)ccc2N1`, the EC50 (Mus musculus [7]) is reported as 0.362 µg/mL (≈ 0.816 µM), the Occ (Mus musculus [8]) is reported as greater than 90% and the ED50 (Mus musculus [9]) is reported as 2.9 mg/kg. For the same molecule, the Activity (Mus musculus [10]) was “Active” and the ED50 (Mus musculus [11]) was 1.3 mg/kg.

`O=C1Cc2cc(-c3c(-c4ccc(F)cc4)nn4c(N5CCC(F)CC5)nccc34)ccc2N1` showed an IC50 ([1]; read-out: pIC50 (converted)) of 5.01 nM, a hepatic extraction ratio at 1 h, 1 µM [12] of 0.6 and a Papp A→B at 1 h, 5 µM [13] of 1.2 ×10⁻⁶ cm/s. For the same molecule, the hepatic extraction ratio at 1 h, 1 µM [14] was 0.6.

Work on `O=C1CN(c2nccc3c(-c4ccc5c(c4)CC(=O)N5)c(-c4ccc(F)cc4)nn23)CCN1` yielded an IC50 ([1]; read-out: pIC50 (converted)) of 5.01 nM.

`Nc1ccc(-c2c(-c3ccc(F)cc3)nc3c(N4CCOCC4)nccn23)cc1` gave an IC50 ([1]; read-out: pIC50 (converted)) of 63.1 nM.

`CC(=O)N1CCN(c2nccc3c(-c4ccc5c(c4)CC(=O)N5)c(-c4ccc(F)cc4)nn23)CC1` showed an IC50 ([1]; read-out: pIC50 (converted)) of 0.251 nM, a hepatic extraction ratio at 1 h, 1 µM [12] of 0.5 and a Papp A→B at 1 h, 5 µM [13] of 2.1 ×10⁻⁶ cm/s. It also gave an efflux ratio at 1 h, 5 µM [15] of 34 and a hepatic extraction ratio at 1 h, 1 µM [14] of 0.6.

With `Fc1ccc(-c2nc3c(N4CCOCC4)nccn3c2-c2ccc3[nH]ncc3c2)cc1` the IC50 ([1]; read-out: pIC50 (converted)) was 0.631 nM and the IC50 (Cytochrome P450 2C9) was 500 nM.

With `COc1ccc(-c2c(-c3ccc(F)cc3)nc3c(N4CCOCC4)nccn23)cc1` the IC50 ([1]; read-out: pIC50 (converted)) was 501 nM.

For `CC(=O)N1CCN(c2nccn3c(-c4ccc5c(c4)CC(=O)N5)c(-c4ccc(F)cc4)nc23)CC1`, the IC50 ([1]; read-out: pIC50 (converted)) was 0.398 nM.

Work on `Oc1ccc(-n2c(-c3ccc(F)cc3)nc3ccccc32)cc1` yielded an IC50 (GRIA1/CACNG2 [2]) of 1260 nM and an IC50 (GRIA1/CACNG8) of 200 nM.

With `O=C1Cc2cc(-c3c(-c4ccc(F)cc4)nc4c(N5CCC(O)CC5)nccn34)ccc2N1` the IC50 ([1]; read-out: pIC50 (converted)) was 0.398 nM.

Work on `Oc1ccc(-c2c(-c3ccc(Cl)cc3)nc3c(N4CCOCC4)nccn23)cc1` yielded an IC50 ([1]; read-out: pIC50 (converted)) of 10 nM.
